A word on the AUC: it is the area under the concentration-time curve, a measure of exposure. Usually clearance stands for the rate of elimination divided by the concentration. Broadly, the Tmax is the time from dosing to the highest level. The half-life is how long it takes for the measured level to halve. As usually defined, the pIC50 is −log10 of the IC50, conventionally taken in molar units.

Structures are written as SMILES. pIC50: −log10 of the molar value. Calls of active or inactive are those of the source. The calls are words filed in the database; no cut-off is given here.

The text below walks through data of ChEMBL document CHEMBL3407438, “Discovery of potent, orally bioavailable, small-molecule inhibitors of WNT signaling from a cell-based pathway screen” (J Med Chem, 2015).

Data set [1] is described as follows: Antitumor activity against human COLO205-F1756 clone 4 cells harboring APC mutant xenografted in CrTac:NCr-Foxn1nu mouse assessed as reduction in flux normalized to tumor weight at 70 mg/kg, po bid for 9 days relative to control. It counts as functional, COLO 205. More on the design: scale not given: the % may be the effect or the level left. The gist of the method:
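Female athymic nude mice were implanted sc in the flank with 3 million COLO205-F1756 clone 4 cells. At about 100 mm3, groups of n = 8 were gavaged at 70 mg/kg bid or with vehicle (10% DMSO, 5% Tween 20 in saline). Luminescent flux was imaged after sc D-luciferin 2 and 6 h post final dose, then tumours were excised and weighed. Mann–Whitney U test.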
In general terms: Xenograft models place foreign cells or tissue in a host animal.

Data set [2] can be described thus: AUC in NMRI mouse at 0.5 mg/kg, po. It counts as ADME, organism-based. The conditions noted are these: plasma. More on the design: dose 0.5 mg/kg, route oral. The gist of the method:
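Female NMRI mice (n = 5) given a single iv bolus (0.2 mg/kg per compound) or oral gavage (0.5 mg/kg per compound) as a cassette, in DMSO/PEG 200/water. Serial retro-orbital blood was drawn under isoflurane from 3 animals per route at 0.1 (iv), 0.25 (po), 0.5, 1, 2, 4 and 6 h. Plasma was quantified by LC–MS/MS.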

Data set [3] is described as follows: Clearance in Wistar rat at 0.2 mg/kg, iv. It counts as ADME, organism-based. More on the design: dose 0.2 mg/kg, route intravenous. The conditions noted are these: in vivo. The procedure, abridged:
(§1)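 Male Wistar rats (n = 6) received cassette dosing, either iv bolus at 0.2 mg/kg or oral gavage at 0.5 mg/kg per compound, in DMSO/PEG 200/water. Plasma levels were measured by UPLC–MS/MS.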

A short description of data set [4]: Tmax in Wistar rat at 0.5 mg/kg, po. More on the design: dose 0.5 mg/kg, route oral. It counts as ADME, organism-based. The conditions noted are these: in vivo. The gist of the method: as §1
The subject of data set [5] is COLO 205. The data set can be described thus: Effect on TCF1 level in human COLO205-F1756 clone 4 cells harboring APC mutant and TCF/LEF responsive element at 350 nM by immunoblotting. The data set is classed as functional, cell-based. For orientation: A western blot detects proteins with antibodies after separation by electrophoresis.
In data set [6] the target is Cytochrome P450 2C9 (Homo sapiens, UniProt P11712). The data set can be described thus: Inhibition of CYP2C9 (unknown origin). It counts as ADME. The conditions noted are these: human.
Chain of Cytochrome P450 2C9 (P11712 whole entry): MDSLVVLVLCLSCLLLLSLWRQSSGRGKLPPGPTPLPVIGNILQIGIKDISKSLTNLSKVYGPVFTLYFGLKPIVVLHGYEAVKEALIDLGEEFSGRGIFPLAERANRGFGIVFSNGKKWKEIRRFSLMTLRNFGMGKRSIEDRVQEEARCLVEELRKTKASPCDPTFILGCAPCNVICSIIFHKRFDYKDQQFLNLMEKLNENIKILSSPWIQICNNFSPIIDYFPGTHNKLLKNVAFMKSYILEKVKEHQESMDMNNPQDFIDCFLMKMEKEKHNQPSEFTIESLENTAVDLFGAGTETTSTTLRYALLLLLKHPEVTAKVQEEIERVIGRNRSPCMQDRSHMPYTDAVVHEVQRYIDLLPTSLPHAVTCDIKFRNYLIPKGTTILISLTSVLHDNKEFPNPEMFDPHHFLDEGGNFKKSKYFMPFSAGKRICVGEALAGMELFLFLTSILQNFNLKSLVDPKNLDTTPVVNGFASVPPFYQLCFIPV
Data set [7] is described as follows: in vivo. The conditions noted are these: Wistar, rat, iv, 0.2 mg/kg.
Data set [8] addresses T1, Poly [ADP-ribose] polymerase tankyrase-2 (Homo sapiens, UniProt Q9H2K2).
T1 sequence (Q9H2K2 whole entry): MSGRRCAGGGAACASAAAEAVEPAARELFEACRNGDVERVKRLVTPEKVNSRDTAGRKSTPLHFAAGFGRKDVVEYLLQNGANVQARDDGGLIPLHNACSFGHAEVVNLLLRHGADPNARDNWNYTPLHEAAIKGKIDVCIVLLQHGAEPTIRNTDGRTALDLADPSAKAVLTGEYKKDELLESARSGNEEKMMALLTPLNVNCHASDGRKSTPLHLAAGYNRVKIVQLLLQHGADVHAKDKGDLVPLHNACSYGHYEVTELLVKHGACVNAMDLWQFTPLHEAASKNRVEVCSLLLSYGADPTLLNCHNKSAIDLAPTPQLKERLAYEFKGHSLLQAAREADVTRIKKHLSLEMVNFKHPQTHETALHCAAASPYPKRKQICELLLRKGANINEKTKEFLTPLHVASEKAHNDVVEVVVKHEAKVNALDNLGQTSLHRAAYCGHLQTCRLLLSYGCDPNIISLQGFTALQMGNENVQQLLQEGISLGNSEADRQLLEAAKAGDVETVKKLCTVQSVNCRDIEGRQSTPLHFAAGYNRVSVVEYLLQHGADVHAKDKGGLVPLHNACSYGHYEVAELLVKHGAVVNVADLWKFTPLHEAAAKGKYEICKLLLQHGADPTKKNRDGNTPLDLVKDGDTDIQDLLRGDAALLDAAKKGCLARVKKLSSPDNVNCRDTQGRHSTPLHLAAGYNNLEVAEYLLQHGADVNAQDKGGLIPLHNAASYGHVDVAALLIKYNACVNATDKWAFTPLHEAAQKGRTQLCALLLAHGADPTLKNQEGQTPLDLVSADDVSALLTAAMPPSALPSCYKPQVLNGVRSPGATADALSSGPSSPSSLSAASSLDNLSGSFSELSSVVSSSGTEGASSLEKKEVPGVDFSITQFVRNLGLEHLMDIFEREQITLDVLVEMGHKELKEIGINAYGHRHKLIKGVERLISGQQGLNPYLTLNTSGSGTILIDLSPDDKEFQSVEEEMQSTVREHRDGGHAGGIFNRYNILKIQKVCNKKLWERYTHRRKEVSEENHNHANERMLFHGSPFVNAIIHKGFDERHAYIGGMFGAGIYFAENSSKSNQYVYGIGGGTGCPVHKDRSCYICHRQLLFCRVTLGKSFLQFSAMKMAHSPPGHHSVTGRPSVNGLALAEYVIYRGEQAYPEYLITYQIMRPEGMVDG
The data set can be described thus: Inhibition of GST-tagged TNKS2 (873 to 1166 aa) (unknown origin) after 90 mins by HTRF assay.

Data set [9] in a line: Thermodynamic aqueous solubility of the compound in phosphate buffer at pH 7.4. It counts as physicochemical. The procedure, abridged: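 Kinetic and thermodynamic aqueous solubilities were measured in phosphate buffer at pH 7.4.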
Data set [10] in a line: Drug uptake in tumor of human COLO205-F1756 clone 4 cells harboring APC mutant xenografted CrTac:NCr-Foxn1nu mouse at 70 mg/kg, po bid for 9 days measured after 2 to 6 hrs. The conditions noted are these: in vivo. It counts as ADME, organism-based, COLO 205. More on the design: dose 70 mg/kg, route oral. The procedure, abridged:
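In COLO205-F1756 clone 4 xenograft-bearing nude mice dosed orally at 70 mg/kg bid, cardiac blood and tumours were taken 2 and 6 h after the final dose. Tumours were homogenized in 3 v/w PBS, methanol-extracted with internal standard, and total levels were measured by UPLC–MS/MS (MRM, positive ion).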

A short description of data set [11]: Tmax in Wistar rat at 0.2 mg/kg, iv. The conditions noted are these: in vivo. More on the design: dose 0.2 mg/kg, route intravenous. The data set is classed as ADME, organism-based. The gist of the method: as §1

Take `Cn1cc(-c2ccc(-c3cncc(Cl)c3N3CCC4(CCNC4=O)CC3)cc2)cn1`: the Activity in [1] came to 80%. Further, the AUC in [2] stood at 143 ng·h/mL. Also, in [3], the clearance came out at 26 mL/min/kg. The Tmax in data set [4] worked out at 15 min; in data set [11], 6 min. For the same compound, the outcome in data set [5] was inactive. Also, the “inhibition (INH)” value in data set [6] was “Not Active”. Moreover, the half-life in data set [7] was 58.2 min. Further, the pIC50 in [8] was 4.82. Further, the Therm_solubility in data set [9] amounted to 6 µg/mL. Besides, the Drug uptake entry in data set [10] was “Active”.
